Blank lines part the entries; values can stand above or below the compound they belong to. Activity calls are given as the source filed them. The calls are words filed in the database; no cut-off is given here.
Columns and labels:
[1] = Chemical stability at pH 1 incubated for 2 hrs; type: physicochemical; settings: buffer, pH 1, 2 h
Summary of the method: (§1)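 Compound was held in aqueous buffer at the stated pH for 2 h at 37 °C.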

[2] = Chemical stability at pH 10 incubated for 2 hrs; type: physicochemical; settings: buffer, pH 10, 2 h; summary of the method: as §1
[3] = Clearance in human microsomes; type: ADME, Microsome
[4] = Volume of distribution at steady state in Wistar rat at 1 mg/kg, iv measured upto 24 hrs by LC-MS/MS analysis; type: ADME, organism-based; settings: in vivo, read-out: Vdss
Summary of the method: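 Male Wistar rats (N = 3) received a single 1 mg/kg i.v. dose as a solution in NMP/0.9% NaCl (30:70, 2 mL/kg). Blood was drawn at 0.083, 0.25, 0.5, 1, 2, 4, 7 and 24 h onto K2EDTA, and plasma was separated by centrifugation at 3000g for 15 min at 4 °C. Concentrations were measured by LC-MS/MS, and Vss was derived by noncompartmental analysis.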

[5] = Tmax in Wistar rat at 5 mg/kg, po measured upto 24 hrs by LC-MS/MS analysis; type: ADME, organism-based; settings: in vivo
Summary of the method: (§2)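 Male Wistar rats, single dose. i.v. in NMP/0.9% NaCl 30:70; p.o. and i.p. in NMP/HPMC/diisooctyl sulfosuccinate 10:90; 3 per i.v./p.o. group, 6 i.p. K2EDTA plasma sampled 0.083–7 h, plus 24 h for i.v./p.o.; brain and CSF at 1, 2, 7 h (i.p. only). LC-MS/MS, noncompartmental analysis.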

[6] = AUClast in Wistar rat at 5 mg/kg, po measured upto 24 hrs by LC-MS/MS analysis; type: ADME, organism-based; settings: in vivo
Summary of the method: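 Male Wistar rats (N = 3 per group) received a single dose. The i.v. dose was 1 mg/kg in NMP/0.9% NaCl 30:70. The p.o. dose was 5 mg/kg in NMP/HPMC/diisooctyl sulfosuccinate 10:90. Blood was taken into K2EDTA from 0.083 (i.v.) or 0.25 h to 24 h. Plasma was assayed by LC-MS/MS and analysed non-compartmentally.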

[7] = Oral bioavailability in Wistar rat at 5 mg/kg measured upto 24 hrs by LC-MS/MS analysis; type: ADME, organism-based; settings: in vivo; summary of the method: as §2
[8] = target: CYP3A4 (Homo sapiens, UniProt P08684); assay: Inhibition of CYP3A4 (unknown origin) at 10 uM relative to control; type: ADME
Chain of CYP3A4 (P08684 whole entry): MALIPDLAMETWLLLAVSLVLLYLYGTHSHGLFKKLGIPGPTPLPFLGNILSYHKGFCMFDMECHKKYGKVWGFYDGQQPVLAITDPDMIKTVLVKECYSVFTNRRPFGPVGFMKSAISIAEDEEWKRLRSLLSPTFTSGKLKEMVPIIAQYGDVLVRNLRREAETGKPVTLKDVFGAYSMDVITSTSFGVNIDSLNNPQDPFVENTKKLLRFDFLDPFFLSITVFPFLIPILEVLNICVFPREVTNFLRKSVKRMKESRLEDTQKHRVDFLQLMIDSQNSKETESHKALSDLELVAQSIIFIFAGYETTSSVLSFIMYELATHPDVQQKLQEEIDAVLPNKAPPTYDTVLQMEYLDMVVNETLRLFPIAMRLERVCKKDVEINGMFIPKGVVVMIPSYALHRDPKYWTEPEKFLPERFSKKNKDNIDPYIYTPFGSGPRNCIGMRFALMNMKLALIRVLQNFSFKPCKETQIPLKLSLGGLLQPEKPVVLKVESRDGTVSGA

[9] = target: Voltage-gated inwardly rectifying potassium channel KCNH2 (Homo sapiens, UniProt Q12809); assay: Inhibition of human ERG expressed in CHO cells by automated patch clamp method; type: toxicity, cell-based
Chain of Voltage-gated inwardly rectifying potassium channel KCNH2 (Q12809 whole entry): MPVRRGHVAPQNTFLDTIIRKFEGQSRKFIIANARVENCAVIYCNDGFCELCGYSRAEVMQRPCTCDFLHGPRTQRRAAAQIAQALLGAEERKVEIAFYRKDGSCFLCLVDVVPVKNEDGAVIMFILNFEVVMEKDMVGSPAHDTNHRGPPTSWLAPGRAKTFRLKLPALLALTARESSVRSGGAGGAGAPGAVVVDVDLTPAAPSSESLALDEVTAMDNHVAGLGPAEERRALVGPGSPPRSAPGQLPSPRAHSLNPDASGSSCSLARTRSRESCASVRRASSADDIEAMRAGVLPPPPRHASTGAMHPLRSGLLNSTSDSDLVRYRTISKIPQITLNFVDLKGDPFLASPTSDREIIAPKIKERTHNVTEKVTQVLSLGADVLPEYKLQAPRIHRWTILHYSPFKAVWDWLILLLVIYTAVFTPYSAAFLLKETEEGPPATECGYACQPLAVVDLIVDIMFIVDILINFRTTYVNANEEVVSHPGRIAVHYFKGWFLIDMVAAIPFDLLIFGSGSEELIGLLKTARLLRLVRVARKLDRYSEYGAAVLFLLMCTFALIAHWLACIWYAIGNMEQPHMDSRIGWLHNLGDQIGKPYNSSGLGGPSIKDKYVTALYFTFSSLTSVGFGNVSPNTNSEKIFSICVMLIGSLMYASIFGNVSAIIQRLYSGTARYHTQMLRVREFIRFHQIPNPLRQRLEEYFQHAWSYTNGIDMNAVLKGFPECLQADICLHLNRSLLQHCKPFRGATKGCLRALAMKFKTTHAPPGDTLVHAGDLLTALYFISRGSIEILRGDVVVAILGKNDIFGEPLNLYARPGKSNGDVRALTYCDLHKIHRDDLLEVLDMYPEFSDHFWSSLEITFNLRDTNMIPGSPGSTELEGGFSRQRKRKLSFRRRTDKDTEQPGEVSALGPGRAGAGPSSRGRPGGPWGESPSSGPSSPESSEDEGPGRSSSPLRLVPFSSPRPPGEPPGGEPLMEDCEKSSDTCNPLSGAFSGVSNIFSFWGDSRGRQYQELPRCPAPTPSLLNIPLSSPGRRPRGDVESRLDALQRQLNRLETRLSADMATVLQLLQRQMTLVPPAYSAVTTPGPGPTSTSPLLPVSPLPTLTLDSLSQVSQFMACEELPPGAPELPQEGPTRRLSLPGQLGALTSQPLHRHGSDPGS

[10] = Drug concentration in mouse CSF at 3 mg/kg, ip measured after 4 hrs; type: ADME, organism-based, Cerebrospinal fluid; settings: read-out: Ct
[11] = Average drug concentration in mouse plasma at 30 mg/kg, ip measured after 2 hrs; type: ADME, organism-based; settings: read-out: Cave
Summary of the method: (§3)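 In a time course, mice were injected i.p. with 30 mg/kg in NaCl/DMSO/Tween 80 (80/10/10). Average plasma levels were determined at the stated time points over 24 h.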

[12] = Average drug concentration in mouse plasma at 30 mg/kg, ip measured after 8 hrs; type: ADME, organism-based; settings: in vivo; summary of the method: as §3
[13] = target: T1, Monoglyceride lipase (Homo sapiens, UniProt Q99685); assay: Inhibition of human MAGL using native substrate by Rapidfire MS assay
T1 sequence (Q99685 whole entry): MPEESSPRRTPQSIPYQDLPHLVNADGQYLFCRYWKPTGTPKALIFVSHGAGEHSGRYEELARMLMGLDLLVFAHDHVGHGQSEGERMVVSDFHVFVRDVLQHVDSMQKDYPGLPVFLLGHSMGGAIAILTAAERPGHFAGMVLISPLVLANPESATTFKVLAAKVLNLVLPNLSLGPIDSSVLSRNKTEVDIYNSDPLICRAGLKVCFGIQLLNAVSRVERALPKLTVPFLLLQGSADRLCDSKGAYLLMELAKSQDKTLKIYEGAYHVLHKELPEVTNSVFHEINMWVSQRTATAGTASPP

[14] = Inhibition of Cynomolgus monkey MAGL using native substrate by Rapidfire MS assay
[15] = Brain-polar-lipids/water distribution coefficient, LIMBA logD brain of the compound at pH 7.4 incubated for 8 hrs by LIMBA
[16] = species: Mus musculus; assay: Inhibition of DAGL in mouse brain lysates at 10 uM by ABPP assay; type: subcellular
Summary of the method: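 Gel-based activity-based protein profiling of hydrolases, with the inhibitor at 10 µM.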

[17] = tested on: Mus musculus; assay: Upregulation of brain 2-AG level in ip dosed mouse measured after 4 hrs; type: functional, organism-based; settings: dose 3-30 mg/kg
Summary of the method: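 Mice dosed i.p. in NaCl/DMSO/TW80 (80/10/10): 3, 10 or 30 mg/kg with sacrifice at 4 h, or 30 mg/kg over a 24 h time course. Brain extract 2-AG and AA were measured by LC/MS.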

[18] = target: T2, Monoglyceride lipase (Mus musculus) (UniProt O35678); assay: In vivo receptor occupancy at MAGL receptor in mouse at 30 mg/kg, ip measured after 2 hrs; type: functional, organism-based
T2 sequence (whole entry): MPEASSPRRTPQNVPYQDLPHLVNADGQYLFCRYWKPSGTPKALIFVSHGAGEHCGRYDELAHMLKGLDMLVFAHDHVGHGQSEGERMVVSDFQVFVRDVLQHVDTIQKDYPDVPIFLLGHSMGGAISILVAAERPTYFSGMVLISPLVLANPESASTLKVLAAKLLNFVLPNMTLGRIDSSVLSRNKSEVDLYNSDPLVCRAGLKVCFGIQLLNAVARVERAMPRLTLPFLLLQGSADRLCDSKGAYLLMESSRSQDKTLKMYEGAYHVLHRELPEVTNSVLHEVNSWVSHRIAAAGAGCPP
Summary of the method: (§4)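 Mice dosed 30 mg/kg i.p. in NaCl/DMSO/TW80 (80/10/10). Brain proteome was prepared at set time points over 24 h and MAGL occupancy read by activity-based protein profiling.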

[19] = target: T2, Monoglyceride lipase (Mus musculus); assay: In vivo receptor occupancy at MAGL receptor in mouse at 30 mg/kg, ip measured after 8 hrs; type: functional, organism-based; summary of the method: as §4
[20] = target: T2, Monoglyceride lipase (Mus musculus); assay: In vivo receptor occupancy at MAGL receptor in mouse at 30 mg/kg, ip measured after 16 hrs; type: functional, organism-based; summary of the method: as §4
[21] = tested on: Mus musculus; assay: Antiinflammatory activity in LPS-induced CD-1 mouse neuroinflammation model assessed as decrease in brain LCN2 mRNA expression at 30 mg/kg, ip measured after 6 hrs by qRT-PCR analysis; type: functional, organism-based
Summary of the method: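 CD-1 mice received NaCl + vehicle, LPS (5 mg/kg) + vehicle, or LPS + inhibitor at 30 mg/kg i.p. The vehicle was NaCl/DMSO/Tween 80, 80/10/10. Mice were killed 6 h after compound dosing. LCN2 and IL1b mRNA in cortical brain lysates were quantified by droplet digital qRT-PCR.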

Stability [1]: Stable | Stability [2]: Stable | microsomal CLint [3]: < 10 µL/min/mg | Vd [4]: 1.3 L/kg | Tmax [5]: 6 h | AUC(0-t) at 24 h [6]: 19100 ng·h/mL | bioavailability [7]: 115% | inhibition at 10 µM [8]: -195% | concentration at 4 h [10]: 31.2 nM | concentration at 2 h [11]: 42 µM | Cave [12]: 21.089 µM | IC50 ([13]; read-out: IC50): 32 nM | IC50 ([13]; read-out: pIC50 (converted)): 28.2 nM | IC50 [14]: 16 nM | LIMBA logD brain at 8 h [15]: 1.8
Compound: O=C1CO[C@H]2CCN(C(=O)N3CCC(Cc4ccc(C(F)(F)F)cc4)CC3)C[C@H]2N1 [listing 1 of 2 here]
IC50 [9]: 7.7 µM

inhibition [16]: inactive | Activity [18]: 96% | Activity [19]: 92% | Activity [20]: 60%
Compound: O=C1CO[C@H]2CCN(C(=O)N3CCC(Cc4ccc(C(F)(F)F)cc4)CC3)C[C@H]2N1 [listing 2 of 2 here]
Activity [17]: Dose-Dependent Effect | Activity [21]: Active
